Inhibition and ED50 data for one substance are collected here from ChEMBL document CHEMBL1132618, “Cytotoxicity of (2,2':6',2''-terpyridine)platinum(II) complexes to Leishmania donovani, Trypanosoma cruzi, and Trypanosoma brucei” (J Med Chem, 1999).

Assay [1] has as its system Trypanosoma cruzi. The assay can be described thus: Antiparasitic activity against Trypanosoma cruzi for % inhibition at 10 uM concentration T/+ means the compound was toxic to macrophages but parasites still present. It counts as functional, organism-based. In outline:
(§1)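 T. cruzi Y strain (MHOM/BR/00/Y) trypomastigotes from MDCK cells infect CD1 mouse peritoneal macrophages at 5:1 in RPMI 1640 + 10% hiFCS, 37 °C, 5% CO2. Compound exposure is a 3-fold dilution series from 30 μM, quadruplicate, 3 days. Read-out is the proportion of infected cells after methanol fixation and Giemsa staining, versus untreated cultures. ED50 is derived by linear regression.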

For assay [2], the system named is Trypanosoma cruzi. Kind of assay: Antiparasitic activity against Trypanosoma cruzi for % inhibition at 3 uM concentration T/+ means the compound was toxic to macrophages but parasites still present. It counts as functional, organism-based. The gist of the method:
as §1

The test system of assay [3] is Trypanosoma brucei. The assay can be described thus: Antiparasitic activity against Trypanosoma brucei, percentage inhibition at 30 uM concentration. Type of assay: functional, organism-based. The gist of the method: (§2)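 T. brucei S427 bloodstream trypomastigotes are grown in HMI-18 + 20% hiFCS at 37 °C, 5% CO2. Compound exposure is a 3-fold dilution series from 30 μM, triplicate cultures, 72 h. Read-out is an MTT-based cytotoxicity assay, or Coulter counting of cells/mL in the dose-range screen. ED50 is derived by linear regression of dose-response.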

Assay [4] deals with Trypanosoma cruzi. Kind of assay: Compound was tested for antiparasitic activity caused against Trypanosoma cruzi for effective dose for 50% activity.
The subject of assay [5] is Leishmania donovani. Kind of assay: Antiparasitic activity against Leishmania donovani for % inhibition at 10 uM concentration T/100 means the compound was toxic to macrophages but more toxic to parasites that is none present, 100% inhibition. It counts as functional, organism-based. In outline:
(§3)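 L. donovani MHOM/ET/67/L82 amastigotes from golden hamster spleen infect CD1 mouse peritoneal macrophages at 10:1 in RPMI 1640 + 10% hiFCS, 37 °C, 5% CO2. Compound exposure is a 3-fold dilution series from 30 μM, quadruplicate cultures, 5 days, with medium + drug replaced once. Cells are methanol-fixed and Giemsa-stained, and the proportion of infected cells is compared with untreated cultures. ED50 is derived by linear regression.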

For assay [6], the system named is Trypanosoma cruzi. Kind of assay: Antiparasitic activity against Trypanosoma cruzi for % inhibition at 30 uM concentration T/+ means the compound was toxic to macrophages but parasites still present. Type of assay: functional, organism-based. The gist of the method: as §1
Assay [7] concerns Leishmania donovani. Kind of assay: Compound was tested for antiparasitic activity caused against Leishmania donovani for percentage inhibition at 3 uM concentration. It counts as functional, organism-based. The gist of the method:
as §3

Assay [8] deals with Trypanosoma brucei. Kind of assay: Compound was tested for antiparasitic activity caused against Trypanosoma brucei for percentage inhibition at 1 uM concentration. Type of assay: functional, organism-based. The gist of the method:
as §2

Assay [9] relates to Trypanosoma brucei. Kind of assay: Antiparasitic activity caused against Trypanosoma brucei for percentage inhibition at 3 uM concentration. It counts as functional, organism-based. The gist of the method: as §2
The subject of assay [10] is Leishmania donovani. Kind of assay: Antiparasitic activity against Leishmania donovani for % inhibition at 30 uM concentration T/100 means the compound was toxic to macrophages but more toxic to parasites that is none present, 100% inhibition. Type of assay: functional, organism-based. The gist of the method:
as §3

Assay [11] concerns Trypanosoma brucei. Kind of assay: Antiparasitic activity against Trypanosoma brucei, percentage inhibition at 10 uM concentration. Type of assay: functional, organism-based. In outline:
as §2

With “(2,2':6',2''-terpyridine)platinum (II) complex”, the inhibition entry in the assay with Trypanosoma cruzi [1] is “toxic to macrophages but parasites still present”; in the assay with Trypanosoma cruzi [2], “toxic to macrophages but parasites still present”; in the assay with Trypanosoma brucei [3], 100%; in the assay on Leishmania donovani [5] it was “Total inhibition”; in the assay on Trypanosoma cruzi [6], “toxic to macrophages but parasites still present”; in the assay with Leishmania donovani [7], 99.8%. Moreover, the inhibition is 100% in the assay with Trypanosoma brucei [8], 100% with Trypanosoma brucei [9], “Total inhibition” in the assay on Leishmania donovani [10] and 100% in the assay with Trypanosoma brucei [11]. This substance also gave an ED50 in the assay with Trypanosoma cruzi [4] of 4 µM.
